In ChEMBL document CHEMBL5030525, “Design, synthesis and antitumor activity evaluation of trifluoromethyl-substituted pyrimidine derivatives” (Bioorg Med Chem Lett, 2021):
Active and inactive are the calls of the source. The rule behind the calls is not given here.

Experiments:
[1] = system: PC-3; experiment: Antiproliferative activity against human PC-3 cells assessed as inhibition of cell growth measured after 72 hrs by MTT assay; type: functional, cell-based; details: PC-3, 72 h
How it was run: (§1)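 Cells in log phase were seeded at 3000–5000 per well and cultured 24 h at 37 °C, then exposed to a range of compound concentrations in fresh medium for 72 h. MTT was added and incubated 4 h at 37 °C, formazan was dissolved in DMSO, and absorbance was read at 490 nm. IC50 was taken from survival rate, as mean ± SD of three independent experiments. Stocks were 10 mM in DMSO.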

[2] = system: MGC-803; experiment: Antiproliferative activity against human MGC-803 cells assessed as inhibition of cell growth measured after 72 hrs by MTT assay; type: functional, cell-based; details: MGC-803, 72 h; how it was run: as §1
[3] = system: MCF7; experiment: Antiproliferative activity against human MCF7 cells assessed as inhibition of cell growth measured after 72 hrs by MTT assay; type: functional, cell-based; details: MCF7, 72 h; how it was run: as §1
[4] = system: NCI-H1975; experiment: Antiproliferative activity against human NCI-H1975 cells assessed as inhibition of cell growth measured after 72 hrs by MTT assay; type: functional, cell-based; details: NCI-H1975, 72 h; how it was run: as §1
[5] = system: GES1; experiment: Cytotoxicity against human GES1 cells assessed as reduction in cell viability measured after 72 hrs by MTT assay; type: cell-based; details: GES1, 72 h; how it was run: as §1
[6] = Selectivity index, ratio of IC50 for cytotoxicity against human GES1 cells to IC50 for antiproliferative activity against human NCI-H1975 cells; type: toxicity, cell-based; details: GES1 cells versus NCI-H1975 cells, read-out: Ratio IC50
How it was run: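 Ratio of GES-1 IC50 to H1975 IC50. Both came from the 72 h MTT assay, with IC50 as the mean ± SD of three separate experiments.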

[7] = system: NCI-H1975; experiment: Inhibition of colony formation in human NCI-H1975 cells measured after 9 days by crystal violet staining based microscopic analysis; type: functional, cell-based; details: time 9.0 day
How it was run: (§2)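 Log-phase cells were seeded at 1000 per well, incubated about 24 h, then exposed to 0, 1, 2 or 4 μM for 9 days. Cells were PBS-washed, fixed with ice-cold methanol for 30 min, and stained with crystal violet for 30 min. Plates were photographed and colonies examined by microscopy.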

[8] = system: NCI-H1975; experiment: Inhibition of colony formation in human NCI-H1975 cells at 4 uM measured after 9 days by crystal violet staining based microscopic analysis relative to control; type: functional; details: NCI-H1975, 216 h, time 9 day; how it was run: as §2
[9] = system: NCI-H1975; experiment: Effect on cell cycle progression in human NCI-H1975 cells assessed a accumulation of cells at G1 phase at 1 uM measured after 24 hrs by RNase A/PI staining based flow cytometry analysis (Rvb= 42.16%); type: functional
[10] = system: NCI-H1975; experiment: Effect on cell cycle progression in human NCI-H1975 cells assessed a accumulation of cells at S phase at 1 uM measured after 24 hrs by RNase A/PI staining based flow cytometry analysis (Rvb= 52.06%); type: functional
[11] = system: NCI-H1975; experiment: Effect on cell cycle progression in human NCI-H1975 cells assessed a accumulation of cells at G2/M phase at 1 uM measured after 24 hrs by RNase A/PI staining based flow cytometry analysis (Rvb= 5.78%); type: functional
[12] = system: NCI-H1975; experiment: Effect on cell cycle progression in human NCI-H1975 cells assessed a accumulation of cells at G1 phase at 2 uM measured after 24 hrs by RNase A/PI staining based flow cytometry analysis (Rvb= 42.16%); type: functional
[13] = system: NCI-H1975; experiment: Effect on cell cycle progression in human NCI-H1975 cells assessed a accumulation of cells at S phase at 2 uM measured after 24 hrs by RNase A/PI staining based flow cytometry analysis (Rvb= 52.06%); type: functional
[14] = system: NCI-H1975; experiment: Effect on cell cycle progression in human NCI-H1975 cells assessed a accumulation of cells at G2/M phase at 2 uM measured after 24 hrs by RNase A/PI staining based flow cytometry analysis (Rvb= 5.78%); type: functional
[15] = system: NCI-H1975; experiment: Effect on cell cycle progression in human NCI-H1975 cells assessed a accumulation of cells at G1 phase at 4 uM measured after 24 hrs by RNase A/PI staining based flow cytometry analysis (Rvb= 42.16%); type: functional
[16] = system: NCI-H1975; experiment: Effect on cell cycle progression in human NCI-H1975 cells assessed a accumulation of cells at S phase at 4 uM measured after 24 hrs by RNase A/PI staining based flow cytometry analysis (Rvb= 52.06%); type: functional
[17] = system: NCI-H1975; experiment: Effect on cell cycle progression in human NCI-H1975 cells assessed a accumulation of cells at G2/M phase at 4 uM measured after 24 hrs by RNase A/PI staining based flow cytometry analysis (Rvb= 5.78%); type: functional
[18] = system: NCI-H1975; experiment: Induction of apoptosis in human NCI-H1975 cells assessed as nucleus shrinkage at 2 to 4 uM measured after 48 hrs by DAPI staining based fluorescence microscopic analysis; type: functional, cell-based; details: dose 2-4 µM
How it was run: (§3)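 H1975 cells were seeded at 2×10^5 per well and incubated 24 h, then exposed to 0, 2 or 4 μM for 48 h. Cells were PBS-washed, fixed in pre-cooled methanol at 4 °C for 10 min, and stained with DAPI in the dark. Nuclear morphology was imaged by fluorescence microscopy.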

[19] = system: NCI-H1975; experiment: Induction of apoptosis in human NCI-H1975 cells assessed as appearance of dense particles at 2 to 4 uM measured after 48 hrs by DAPI staining based fluorescence microscopic analysis; type: functional, cell-based; details: dose 2-4 µM; how it was run: as §3
[20] = system: NCI-H1975; experiment: Induction of apoptosis in human NCI-H1975 cells assessed as broken nucleus at 2 to 4 uM measured after 48 hrs by DAPI staining based fluorescence microscopic analysis; type: functional, cell-based; details: dose 2-4 µM; how it was run: as §3
[21] = system: NCI-H1975; experiment: Induction of apoptosis in human NCI-H1975 cells assessed as increase in number of change in apoptotic morphology at 2 to 4 uM measured after 48 hrs by DAPI staining based fluorescence microscopic analysis; type: functional, cell-based; details: dose 2-4 µM; how it was run: as §3
[22] = system: NCI-H1975; experiment: Induction of apoptosis in human NCI-H1975 cells assessed as increase in total apoptotic cells at 1 uM measured after 48 hrs by Annexin V-FITC/PI staining double staining based flow cytometry analysis (Rvb= 3.86%); type: functional
[23] = system: NCI-H1975; experiment: Induction of apoptosis in human NCI-H1975 cells assessed as increase in total apoptotic cells at 2 uM measured after 48 hrs by Annexin V-FITC/PI staining double staining based flow cytometry analysis (Rvb= 3.86%); type: functional
[24] = system: NCI-H1975; experiment: Induction of apoptosis in human NCI-H1975 cells assessed as increase in total apoptotic cells at 4 uM measured after 48 hrs by Annexin V-FITC/PI staining double staining based flow cytometry analysis (Rvb= 3.86%); type: functional
[25] = system: NCI-H1975; experiment: Induction of apoptosis in human NCI-H1975 cells assessed as increase in total apoptotic cells at 1 uM measured after 72 hrs by Annexin V-FITC/PI staining double staining based flow cytometry analysis (Rvb= 3.86%); type: functional
[26] = system: NCI-H1975; experiment: Induction of apoptosis in human NCI-H1975 cells assessed as increase in total apoptotic cells at 2 uM measured after 72 hrs by Annexin V-FITC/PI staining double staining based flow cytometry analysis (Rvb= 3.86%); type: functional
[27] = system: NCI-H1975; experiment: Induction of apoptosis in human NCI-H1975 cells assessed as increase in total apoptotic cells at 4 uM measured after 72 hrs by Annexin V-FITC/PI staining double staining based flow cytometry analysis (Rvb= 3.86%); type: functional
[28] = system: NCI-H1975; experiment: Induction of apoptosis in human NCI-H1975 cells assessed as increase in Bax protein expression at 1 to 4 uM measured after 48 hrs by western blot analysis; type: functional, cell-based; details: dose 1-4 µM
How it was run: (§4)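 H1975 cells in dishes were incubated 24 h, then treated at 0, 1, 2 or 4 μM for 48 h. Cells were trypsinised and lysed in RIPA, and protein was quantified by BCA. Proteins were separated by SDS-PAGE, transferred to nitrocellulose, and blocked in 5% skim milk. Primary antibodies were applied overnight at 4 °C, then secondary (1:10000) for 2 h. Detection was by ECL, with GAPDH as control and densitometry.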

[29] = system: NCI-H1975; experiment: Induction of apoptosis in human NCI-H1975 cells assessed as increase in P53 expression at 1 to 4 uM measured after 48 hrs by western blot analysis; type: functional, cell-based; details: dose 1-4 µM; how it was run: as §4
[30] = system: NCI-H1975; experiment: Induction of apoptosis in human NCI-H1975 cells assessed as down regulation of Bcl-2 expression at 1 to 4 uM measured after 48 hrs by western blot analysis; type: functional, cell-based; details: dose 1-4 µM; how it was run: as §4

Compound: FC(F)(F)c1ccc(CSc2nc(Sc3nncs3)cc(C(F)(F)F)n2)cc1
- IC50 [1]: 7.88 µM
- IC50 [2]: 10.8 µM
- IC50 [3]: 8.81 µM
- IC50 [4]: 2.27 µM
- IC50 [5]: 37.4 µM
- selectivity ratio [6]: 16.5
- inhibition [7]: Dose-Dependent Effect
- inhibition at 4 µM [8]: 90%
- Activity [9]: 34.53%
- Activity [10]: 51.84%
- Activity [11]: 13.63%
- Activity [12]: 31.16%
- Activity [13]: 47.56%
- Activity [14]: 21.28%
- Activity [15]: 25.06%
- Activity [16]: 44.55%
- Activity [17]: 30.39%
- Activity [18]: Active
- Activity [19]: Active
- Activity [20]: Active
- Activity [21]: Active
- Activity [22]: 5.04%
- Activity [23]: 11.13%
- Activity [24]: 16.68%
- Activity [25]: 7.7%
- Activity [26]: 17.31%
- Activity [27]: 29.08%
- Activity [28]: Active
- Activity [29]: Active
- Activity [30]: Active

Compound: O=c1[nH]cc(F)c(=O)[nH]1 [FLUOROURACIL]
- IC50 [1]: 6.23 µM
- IC50 [2]: 9.05 µM
- IC50 [3]: 8.77 µM
- IC50 [4]: 9.37 µM
- IC50 [5]: 19.3 µM
- selectivity ratio [6]: 2.06

Compound: C=CC(=O)Nc1cccc(Nc2cc(C(F)(F)F)nc(SCc3ccc(C(F)(F)F)cc3)n2)c1
- IC50 [1]: 5.65 µM
- IC50 [2]: 9.8 µM
- IC50 [3]: 7.08 µM
- IC50 [4]: 4.77 µM
- IC50 [5]: 31.5 µM
- selectivity ratio [6]: 6.6

Compound: C=CC(=O)Nc1cccc(Nc2cc(C(F)(F)F)nc(SCc3cccc(C)c3)n2)c1
- IC50 [1]: 9.05 µM
- IC50 [2]: 12.6 µM
- IC50 [3]: 26.7 µM
- IC50 [4]: 13.2 µM

Compound: FC(F)(F)c1ccc(CSc2nc(N3CCSCC3)cc(C(F)(F)F)n2)cc1
- IC50 [1]: 46.8 µM
- IC50 [2]: 44 µM
- IC50 [3]: > 50 µM
- IC50 [4]: > 50 µM

Compound: C=CC(=O)Nc1cccc(Nc2cc(C(F)(F)F)nc(SCC3CC3)n2)c1
- IC50 [1]: 12.6 µM
- IC50 [2]: 38.7 µM
- IC50 [3]: 14.2 µM
- IC50 [4]: 19.2 µM

Compound: Cc1nnc(Sc2cc(C(F)(F)F)nc(SCc3ccc(C(F)(F)F)cc3)n2)s1
- IC50 [1]: > 50 µM
- IC50 [2]: 11.4 µM
- IC50 [3]: > 50 µM
- IC50 [4]: 3.06 µM

Compound: FC(F)(F)c1ccc(CSc2nc(Sc3ncccn3)cc(C(F)(F)F)n2)cc1
- IC50 [1]: > 50 µM
- IC50 [2]: 28.6 µM
- IC50 [3]: > 50 µM
- IC50 [4]: 14 µM

Compound: FC(F)(F)c1ccc(CSc2nc(Sc3ncc(-c4ccncc4)s3)cc(C(F)(F)F)n2)cc1
- IC50 [1]: 7.35 µM
- IC50 [2]: 5.77 µM
- IC50 [3]: 10.1 µM
- IC50 [4]: 16.7 µM

Compound: C=CC(=O)Nc1cccc(Nc2cc(C(F)(F)F)nc(SCc3cccc(Br)c3)n2)c1
- IC50 [1]: 7.44 µM
- IC50 [2]: 22.8 µM
- IC50 [3]: 14.3 µM
- IC50 [4]: 7.44 µM

Compound: Cc1csc(Sc2cc(C(F)(F)F)nc(SCc3ccc(C(F)(F)F)cc3)n2)n1
- IC50 [1]: 12 µM
- IC50 [2]: 21.3 µM
- IC50 [3]: 14.5 µM
- IC50 [4]: 5.84 µM

Compound: C=CC(=O)Nc1cccc(Nc2cc(C(F)(F)F)nc(SCc3c(Cl)cccc3Cl)n2)c1
- IC50 [1]: 14.6 µM
- IC50 [2]: 34.7 µM
- IC50 [3]: 9.66 µM
- IC50 [4]: 9.03 µM
